Test results published in ChEMBL document CHEMBL1125428, “Development of 2,3-dihydro-6-(3-phenoxypropyl)-2-(2-phenylethyl)-5-benzofuranol (L-670,630) as a potent and orally active inhibitor of 5-lipoxygenase” (J Med Chem, 1992).

Experiments:
[1] = system: Rattus norvegicus; experiment: Total radioactivity in tissues of male sd rats dosed orally with H-labeled compound at 21 mg/kg after 30 min in kidney; assay type: functional; conditions: route oral
Procedure, shortened: (§1)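 Male Sprague-Dawley rats received ³H-labelled drug (phenoxy ring, 3.96 μCi/mg) in PEG-400 by gavage at 21 mg/kg. Animals were killed at 5, 15, 30 min and at 1, 2, 4, 24 and 48 h. Homogenates were pooled per group, and total radioactivity was measured as the mean of duplicate combustions, in μg equiv/g. Two or three rats were used per point, except one rat at 24 and 48 h.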

[2] = system: Rattus norvegicus; experiment: Total radioactivity in tissues of male sd rats dosed intravenously with H-labeled compound at 21 mg/kg after 2 hr in kidney; assay type: functional; conditions: route intravenous
Procedure, shortened: (§2)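 Male Sprague-Dawley rats given ³H compound iv via femoral vein in PEG-400, 21 mg/kg, 3.96 μCi/mg. Killed at 2, 10, 30 min, 1, 2 and 4 h. Total radioactivity measured by combustion of composited tissue homogenates, in duplicate. Two or three rats per time point, one at 10 and 30 min.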

[3] = system: Rattus norvegicus; experiment: Percentage inhibition against antigen induced dyspnea in hyperactive inbred rat at a dose of 0.05 mg/kg; assay type: functional
Procedure, shortened: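 Inbred hyperreactive rats, six per group, dosed po 2 h before aerosol ovalbumin challenge, with drug suspension or vehicle (0.4% Methocel/0.5% Tween 80, 10 mL/kg). Methysergide 3 mg/kg iv given 5 min before antigen. Dyspnea duration recorded by pneumotachograph. % inhibition of duration is relative to vehicle controls. Student's t test used; ED50 from linear regression.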

[4] = system: Rattus norvegicus; experiment: Total radioactivity in tissues of male sd rats dosed orally with H-labeled compound at 21 mg/kg after 1 hr in liver; assay type: functional; conditions: route oral; procedure, shortened: as §1
[5] = system: Rattus norvegicus; experiment: Total radioactivity in tissues of male sd rats dosed orally with H-labeled compound at 21 mg/kg after 30 min in liver; assay type: functional; conditions: route oral; procedure, shortened: as §1
[6] = system: Rattus norvegicus; experiment: Total radioactivity in tissues of male sd rats dosed orally with H-labeled compound at 21 mg/kg after 15 min in kidney; assay type: functional; conditions: route oral; procedure, shortened: as §1
[7] = system: Rattus norvegicus; experiment: Total radioactivity in tissues of male sd rats dosed orally with H-labeled compound at 21 mg/kg after 15 min in liver; assay type: functional; conditions: route oral; procedure, shortened: as §1
[8] = system: Rattus norvegicus; experiment: Total radioactivity in tissues of male sd rats dosed intravenously with H-labeled compound at 21 mg/kg after 4 hr in liver; assay type: functional; conditions: route intravenous
Procedure, shortened: (§3)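 ³H label in the phenoxy ring, dissolved in PEG-400, specific activity 3.96 μCi/mg, given iv via femoral vein at 21 mg/kg to male Sprague-Dawley rats. Animals were killed at 2, 10, 30 min, 1, 2 and 4 h. Tissues from each group were pooled and homogenized, and total radioactivity was measured by combustion, averaged over duplicate combustions. Results are expressed as μg equiv/g. Two or three rats were used per time point.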

[9] = Peak concentration of drug in rat plasma after oral dosing at 20 mg/kg. Concentration of parent compound was measured before (free) and after (total) beta-glucuronidase treatment; total 0.5 uM; assay type: ADME, organism-based; design: dose 20 mg/kg, route oral; conditions: read-out: Plasma level
[10] = target: T1, Polyunsaturated fatty acid 5-lipoxygenase (Rattus norvegicus, UniProt P12527); experiment: Tested for its inhibitory activity against arachidonic acid in rat 5-lipoxygenase.
T1 sequence (P12527 whole entry): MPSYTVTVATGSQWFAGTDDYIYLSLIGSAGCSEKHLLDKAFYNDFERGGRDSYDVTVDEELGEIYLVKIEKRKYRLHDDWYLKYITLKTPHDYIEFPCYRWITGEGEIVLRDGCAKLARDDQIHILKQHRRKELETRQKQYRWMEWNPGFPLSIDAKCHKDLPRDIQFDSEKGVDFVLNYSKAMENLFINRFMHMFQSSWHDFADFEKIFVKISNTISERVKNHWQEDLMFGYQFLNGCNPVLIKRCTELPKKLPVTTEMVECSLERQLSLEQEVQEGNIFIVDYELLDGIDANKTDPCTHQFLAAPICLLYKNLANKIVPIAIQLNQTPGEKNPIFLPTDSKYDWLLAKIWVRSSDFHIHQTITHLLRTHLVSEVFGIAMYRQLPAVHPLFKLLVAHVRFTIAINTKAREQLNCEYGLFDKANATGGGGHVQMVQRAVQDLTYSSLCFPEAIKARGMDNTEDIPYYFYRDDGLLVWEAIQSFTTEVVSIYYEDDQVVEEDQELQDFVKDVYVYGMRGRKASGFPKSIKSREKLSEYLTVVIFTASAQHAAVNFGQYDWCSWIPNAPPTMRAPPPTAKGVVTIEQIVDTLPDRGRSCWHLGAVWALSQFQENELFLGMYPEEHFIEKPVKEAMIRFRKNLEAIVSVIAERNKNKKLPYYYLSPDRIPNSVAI
Procedure, shortened: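 10000g supernatant from rat PMN leukocytes incubated 10 min with [14C]arachidonic acid. 5-Lipoxygenase activity taken as percentage conversion to 5-HETE plus 5,12-diHETEs.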

[11] = system: Rattus norvegicus; experiment: Total radioactivity in tissues of male sd rats dosed orally with H-labeled compound at 21 mg/kg after 5 min in lung; assay type: functional; conditions: route oral; procedure, shortened: as §1
[12] = system: Rattus norvegicus; experiment: Total radioactivity in tissues of male sd rats dosed intravenously with H-labeled compound at 21 mg/kg after 30 min in liver; assay type: functional; conditions: route intravenous; procedure, shortened: as §2
[13] = system: Rattus norvegicus; experiment: Total radioactivity in tissues of male sd rats dosed orally with H-labeled compound at 21 mg/kg after 4 hr in plasma; assay type: functional; conditions: route oral; procedure, shortened: as §1
[14] = system: Rattus norvegicus; experiment: Total radioactivity in tissues of male sd rats dosed orally with H-labeled compound at 21 mg/kg after 30 min in plasma; assay type: functional; conditions: route oral; procedure, shortened: as §1
[15] = system: Rattus norvegicus; experiment: Total radioactivity in tissues of male sd rats dosed orally with H-labeled compound at 21 mg/kg after 1 hr in lung; assay type: functional; conditions: route oral; procedure, shortened: as §1
[16] = system: Rattus norvegicus; experiment: Total radioactivity in tissues of male sd rats dosed orally with H-labeled compound at 21 mg/kg after 4 hr in lung; assay type: functional; conditions: route oral; procedure, shortened: as §1
[17] = system: Rattus norvegicus; experiment: Total radioactivity in tissues of male sd rats dosed intravenously with H-labeled compound at 21 mg/kg after 10 min in lung; assay type: functional; conditions: route intravenous; procedure, shortened: as §2
[18] = target: Arachidonate 5-lipoxygenase (Homo sapiens); experiment: Inhibitory activity of LTB4 production in human PMN
[19] = system: Rattus norvegicus; experiment: Total radioactivity in tissues of male sd rats dosed intravenously with H-labeled compound at 21 mg/kg after 4 hr in plasma; assay type: functional; conditions: route intravenous; procedure, shortened: as §3
[20] = system: Rattus norvegicus; experiment: Total radioactivity in tissues of male sd rats dosed orally with H-labeled compound at 21 mg/kg after 5 min in kidney; assay type: functional; conditions: route oral; procedure, shortened: as §1
[21] = species on record: Canis familiaris; experiment: Effect on methemoglobin formation in canine venous blood containing heparin; assay type: functional, Canis lupus familiaris
[22] = system: Rattus norvegicus; experiment: Total radioactivity in tissues of male sd rats dosed orally with H-labeled compound at 21 mg/kg after 1 hr in kidney; assay type: functional; conditions: route oral; procedure, shortened: as §1
[23] = system: Rattus norvegicus; experiment: Amount of radioactivity elute with H-labeled at 21 mg/kg after 1 hr using RP-HPLC. at a dose of 2.02 ug/g in lung of male sd rat.
[24] = system: Rattus norvegicus; experiment: Total radioactivity in tissues of male sd rats dosed intravenously with H-labeled compound at 21 mg/kg after 10 min in kidney; assay type: functional; conditions: route intravenous; procedure, shortened: as §2
[25] = species on record: Rattus norvegicus; experiment: Percentage inhibition against antigen induced dyspnea in hyperactive inbred rat at a dose of […]; assay type: functional; conditions: dose 0.15 mg/kg

For `Oc1cc2c(cc1CCCOc1ccccc1)OC(CCc1ccccc1)C2` (stereo not given), the Total radioactivity [1] was 0.85 ug equiv g-1, the Total radioactivity [2] was 1.24 ug equiv g-1 and the inhibition in vivo at 0.05 mg/kg [3] was 50%. For the same molecule, the Total radioactivity [4] was 10.93 ug equiv g-1, the Total radioactivity [5] was 3.92 ug equiv g-1 and the Total radioactivity [6] was 5.5 ug equiv g-1. For the same molecule, the Total radioactivity [7] was 7.82 ug equiv g-1, the Total radioactivity [8] was 9.87 ug equiv g-1 and the Cmax [9] was 0.3 µM. The IC50 [10] was 0.023 µM, the Total radioactivity [11] was 473.13 ug equiv g-1 and the Total radioactivity [12] was 41.11 ug equiv g-1. It also gave a Total radioactivity [13] of 3.27 ug equiv g-1, a Total radioactivity [14] of 1.09 ug equiv g-1 and a Total radioactivity [15] of 3.58 ug equiv g-1. It also gave a Total radioactivity [16] of 1.74 ug equiv g-1, a Total radioactivity [17] of 75.08 ug equiv g-1 and an IC50 [18] of 0.006 µM. The Total radioactivity [19] was 1.18 ug equiv g-1, the Total radioactivity [20] was 9.12 ug equiv g-1 and the Formation [21] was 4%. The Total radioactivity [22] was 1.62 ug equiv g-1, the Activity [23] was 56.3% and the Total radioactivity [24] was 54.13 ug equiv g-1. It also gave an inhibition in vivo at […] [25] of 55%.
